Compound activity deposited in PubChem by The Scripps Research Institute Molecular Screening Center.
Rows were chosen to be rich in hits. Some 2.8% of all compounds tested hit in one or more screens of this group.
PAFAH1B2 FP inh: PAFAH1B2 enzyme inhibitors, primary screen, biochemical, fluorescence polarization, human; Platelet-activating factor acetylhydrolase IB subunit alpha2 (Homo sapiens), P68402; recombinant PAFAH1B2, FP-rhodamine activity probe; inhibition, % at 3.39 µM; actives 1.2% (n = 340,000); AID 492953, 2010;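 active = inhibition above the mean of all tested compounds plus 3 SD, cut at about 24% in these data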;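 note: 0% = enzyme with DMSO and 100% = wells lacking PAFAH1B2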
Target sequence (P68402 whole entry, looked up): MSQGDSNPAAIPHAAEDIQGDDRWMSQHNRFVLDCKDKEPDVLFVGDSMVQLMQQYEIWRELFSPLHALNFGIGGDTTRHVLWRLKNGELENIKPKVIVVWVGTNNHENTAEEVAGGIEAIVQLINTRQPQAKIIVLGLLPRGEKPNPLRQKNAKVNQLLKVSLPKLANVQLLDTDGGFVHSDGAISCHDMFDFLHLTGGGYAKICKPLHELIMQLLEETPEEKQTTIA
PAFAH1B3 inh: PAFAH1B3 enzyme inhibitors, primary screen, biochemical, fluorescence polarization, human. Platelet-activating factor acetylhydrolase IB subunit alpha1 (Homo sapiens), Q15102. recombinant PAFAH1B3, FP-rhodamine probe. inhibition, % at 3.39 µM. actives 0.28% (n = 340,000);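 active = inhibition above the screen-wide average of all tested compounds plus 3 SD, cut at about 25% in these data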;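 note: 0% = enzyme with DMSO only and 100% = wells lacking PAFAH1B3 protein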
pPAFAH FP inh: pPAFAH enzyme inhibitors, primary screen, biochemical, fluorescence polarization, human; actives 1.5% (n = 330,000); recombinant pPAFAH, FP-rhodamine probe fluorescence polarization; inhibition, % at 3.39 µM; AID 463082, 2010;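 active = inhibition above the mean inhibition across the screen plus 3 SD, cut at about 25% in these data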;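 note: inhibitors block binding of the rhodamine activity-based probe so polarization drops; 0% = enzyme with DMSO and 100% = wells lacking pPAFAH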
mABHD4 FP: ABHD4 inhibitors, primary screen, biochemical, fluorescence polarization, mouse; (Lyso)-N-acylphosphatidylethanolamine lipase (Mus musculus), Q8VD66; purified mABHD4, FP-Rh probe fluorescence polarization; inhibition, % at 8.92 µM; actives 0.54% (n = 370,000);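 active = inhibition exceeding the mean over every tested compound plus 3 SD, cut at about 30% in these data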;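 note: 0% = plate median of compound wells and 100% = S159A mutant with DMSO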
Target sequence (Q8VD66 whole entry, looked up): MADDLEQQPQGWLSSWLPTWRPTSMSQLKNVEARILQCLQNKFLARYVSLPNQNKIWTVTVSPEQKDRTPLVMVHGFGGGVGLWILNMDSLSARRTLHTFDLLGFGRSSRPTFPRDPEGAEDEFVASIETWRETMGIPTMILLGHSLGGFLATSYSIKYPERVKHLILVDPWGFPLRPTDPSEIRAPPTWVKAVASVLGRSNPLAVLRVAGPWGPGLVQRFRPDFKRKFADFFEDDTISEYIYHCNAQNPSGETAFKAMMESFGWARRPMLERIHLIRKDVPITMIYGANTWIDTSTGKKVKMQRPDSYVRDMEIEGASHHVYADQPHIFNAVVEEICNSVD
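system = mouse ABHD4 enzyme, wild type | medium = HEPES pH 7.0, NaCl, Pluronic buffer | also added = FP-Rh probe | incubation = Enzyme–compound pre-incubation 45 min, then probe 60 min, both 25 °C | technique = fluorescence polarization, excitation 525 nm, emission 598 nm, BODIPY TMR filters | controls = S159A mutant high control, sample median low control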
HTRA1 inhibitor: HTRA1 serine protease inhibitors, primary screen, biochemical, fluorescence polarization, HTS. Q92743. recombinant HTRA1, FP-rhodamine activity-based probe. inhibition, % at 5.96 µM. actives 0.5% (n = 340,000). AID 504803, 2011; in the data active = inhibition above about 36%;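 note: 0% = enzyme with DMSO and 100% = wells lacking enzyme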
PAFAH2 inh: PAFAH2 enzyme inhibitors, primary screen, biochemical, fluorescence polarization, human | Platelet-activating factor acetylhydrolase 2, cytoplasmic (Homo sapiens), Q99487 | recombinant PAFAH2, FP-rhodamine activity probe | inhibition, % at 3.39 µM | actives 0.99% (n = 340,000);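 active = inhibition above the mean over all tested compounds plus 3 SD, cut at about 30% in these data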;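 note: inhibitors block probe labeling of enzyme so polarization drops; 0% = enzyme with DMSO and 100% = wells lacking PAFAH2 protein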
mABHD4 conf: ABHD4 inhibitors, retest, confirmation, biochemical, fluorescence polarization, mouse. shares compounds with mABHD4 FP. purified mABHD4, FP-Rh probe fluorescence polarization. inhibition, % at 8.92 µM. actives 55% (n = 1,800). AID 720658, 2013;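 active = mean inhibition across replicates above the hit cutoff set in the primary screen, cut at about 30% in these data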;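 note: 0% = wild-type ABHD4 with DMSO and 100% = catalytically dead S159A mutant with DMSO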
Starred values were filed as active, the others as inactive; . = not tested or not shown; ! = not active in a repeat.

SMILES	PAFAH1B2 FP inh	PAFAH1B3 inh	pPAFAH FP inh	mABHD4 FP	HTRA1 inhibitor	PAFAH2 inh	mABHD4 conf
COC(=O)C1CN(CCc2ccccc2)CCS(=O)(=O)N1Cc1ccc(Cl)cc1 (stereo unspecified)	.	.	.	-2.4	.	.	.
O=C(CC1CCCC1)N1CC[C@H]2[C@H](CCCN2Cc2ccccc2)C1	.	.	.	9.1	.	.	.
COc1cc(C(=O)Nc2ccc(F)cc2Cl)ccc1OCC(=O)N1CCOCC1	0.9	12.5	1.9	-0.8	0.2	-1.7	.
CCOc1ccccc1N1CN(C2CCCCC2)CNC1=S	.	.	2.4	70.2*	.	.	0.6
CCC(C)Sc1cccc(-c2nc3cc(C)ccn3c2NC2CCCCC2)c1 (stereo unspecified)	3.6	13.8	0.5	39.2*	-7.6	9.5	52.4*
O=C(O)c1ccc(NC2=C/C(=N/S(=O)(=O)c3ccccc3)c3ccccc3C2=O)cc1	30.3*	63.4*	.	48.4*	34.2	47.9*	65.5*
O=C(O)c1cc(-c2c[nH]c3ccccc23)nc2ccc3ccccc3c12	4.8	-4.6	5.5	30.8*	-10.5	4.7	16.4
O=S1(=O)c2ccc(Br)cc2OC2CCCC[C@@H]2N1Cc1ccccc1 (stereo partly specified)	.	.	.	-1.2	.	.	.
Cc1cc(NS(=O)(=O)c2ccc(NC(=O)CSc3nnc(SCc4ccc(Cl)cc4)s3)cc2)nc(C)n1	.	.	.	-30.8	.	.	.
COc1ccc(C2NCCc3c2[nH]c2ccccc32)cc1CSc1nc2ccccc2s1 (stereo unspecified)	-2.5	8.5	3.4	29.7*	-25.0	-2.3	34.0*
COC(=O)[C@]12C[C@H](CC(=O)NCc3cccc(C(F)(F)F)c3)C(=O)N(Cc3ccco3)C1=C[C@H](C(C)(C)C)O[C@@H]2C	.	.	.	-10.1	.	.	.
C[C@@H]1C=CCCO[C@]12C(=O)N(CC1CC1)c1cccc(Br)c12	.	.	.	39.7*	.	.	40.0*
OCCN(CCO)c1cc2c3ccccc3ccc2c2ccccc12	5.5	11.0	.	30.3*	2.0	18.4	16.4
O=C(O)c1cc(NN=Nc2ccc(Br)cc2)cc([N+](=O)[O-])c1	7.4	4.8	9.7	67.7*	-5.1	16.6	67.2*
C=CCN=C1NC(c2cccc(Cl)c2)C(C(=O)OC)=C(C)N1Cc1cccc(C(F)(F)F)c1 (stereo unspecified)	.	.	.	8.7	.	.	.
Cc1ccc(NC(=O)CC(=O)Nc2ccc(C)c(C)c2)cc1C	2.1	5.2	2.0	-13.7	-7.8	-7.9	.
CCOc1cc(Br)cc(C(c2c(C(=O)O)[nH]c3ccccc23)c2c(C(=O)O)[nH]c3ccccc23)c1O	79.2*	11.5	17.6	61.5*	17.8	16.1	67.7*
O=[N+]([O-])c1ccccc1N=Nc1ccc(O)cc1O	.	.	.	31.6*	.	.	53.6*
Cc1ccc(O)c(N=Cc2sc3ccccc3c2Cl)c1	-1.2	8.2	23.6	25.3	24.9	-3.9	.
Nc1[nH]c(C(=O)c2ccccc2)c(-c2ccc(Cl)c(F)c2)c1C(=O)c1c[nH]c2ccccc12	.	.	.	5.4	.	.	.
O=C(Nc1ccc(Cl)cc1)[C@@H]1[C@@H]2C(=O)N(c3cccc(F)c3)C(=O)[C@@H]2[C@H]2C=CC=NN21	6.0	-5.1	2.7	-2.7	-16.5	29.5	.
O=C(Nc1ccccc1)ON=C1c2ccccc2-c2ccccc21	6.0	20.6	-6.6	-16.6	-7.7	-1.7	.
CCc1cc(-c2ccc3c(c2)COc2c4ccccc4nn2-3)on1	2.4	-2.8	7.7	31.6*	-21.8	4.7	-7.3
CC(CCN1CCC(C(O)(c2ccccc2)c2ccccc2)CC1)Oc1cccc(F)c1 (stereo unspecified)	.	.	.	10.5	.	.	.
C[C@H]1CN([C@@H](C)CO)S(=O)(=O)c2ccc(Br)cc2O[C@H]1CN(C)Cc1ccccc1	.	.	.	75.4*	-12.4	.	-9.2
SMILES	PAFAH1B2 FP inh	PAFAH1B3 inh	pPAFAH FP inh	mABHD4 FP	HTRA1 inhibitor	PAFAH2 inh	mABHD4 conf
CC1CCN(c2ccc(C(=O)O)cc2NS(=O)(=O)c2cccc3cccnc23)CC1	.	.	.	21.8	.	.	.
CC1(C)CC(=O)C2=C(C1)NC1=C(C(=O)c3ccccc31)C2c1ccccc1 (stereo unspecified)	2.9	4.5	12.8	51.4*	31.5	10.5	46.5*
O=C(N/N=C/C=C/c1ccco1)c1ccncc1	5.8	18.8	9.3	6.6	9.8	5.8	.
O=C(Nc1ccc(S(=O)(=O)N2CCCCC2)cc1)c1ccncc1	-0.3	2.6	0.4	-4.5	-7.9	-6.4	.
O=C(/C=C1\C(=O)Nc2ccccc21)/C=C1\C(=O)Nc2ccccc21	7.8	3.8	.	40.5*	24.5	5.1	24.0
COc1ccc(C(=O)OCC(=O)Nc2ncc([N+](=O)[O-])s2)cc1OC	9.4	30.4*	24.5	38.0*	9.4	40.2*	24.7
CCC(CO)Oc1cc(NC(=O)c2ccccc2F)c2ncn(C(C)C)c2c1 (stereo unspecified)	5.0	-2.0	-2.0	5.1	-1.4	3.2	.
COC(=O)c1ccc(NC(=O)Nc2ccccc2F)cc1	-1.0	4.1	-5.1	-11.9	-19.1	-5.2	.
O=C(N1CCC(C(O)(c2ccccc2)c2ccccc2)CC1)n1ncc(C(O)(c2ccccc2)c2ccccc2)n1	.	.	.	69.9*	.	.	68.5*
C/C(O)=C\c1nc2ccccc2oc1=O	0.5	2.6	8.1	37.4*	10.0	-0.3	-3.5
CC1=NN(C(N)=S)C(=O)C1N=Nc1c(Br)cc(Br)cc1Br (stereo unspecified)	2.1	5.6	15.4	30.1*	33.3	22.2	57.0*
CCCC1CCC2(CC1)CCC2OC(=S)Nc1ccccc1Cl (stereo unspecified)	.	.	.	-10.5	.	.	.
CC1=C(C#N)C(=O)OC(C)(C)C1	6.2	11.7	14.7	29.9*	12.7	8.2	9.5
CSc1ccc(C=NNc2ccc(S(=O)(=O)Nc3ccccc3C(=O)O)cc2[N+](=O)[O-])cc1	8.9	14.4	22.3	32.2*	16.0	19.7	77.5*
CCC(CO)Nc1cccc2c1S(=O)(=O)N(Cc1cn(Cc3ccc(C(F)(F)F)cc3)nn1)Cc1ccccc1O2 (stereo unspecified)	.	.	.	-8.7	.	.	.
